Assay results: ChEMBL document CHEMBL1122383, “Potential tissue-imaging agents: 23-(trimethyl [117mSn]stannyl)-24-nor-5 alpha-cholan-3 beta-ol” (J Med Chem, 1983)

What was measured:
Homo sapiens [1] = organism: Homo sapiens; experiment: Adsorbed radiation dose value was calculated to human ovaries; format: functional, Female gonad
Outline: (§1)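 Human absorbed dose (rd/mCi) estimated from rat tissue distribution data re-expressed as percent kilogram dose per gram. Fraction of injected dose per human organ = (% kg dose/g × organ weight)/(kg body weight of man × 100). Cumulated activities were derived from these fractions and organ half-times, then combined with Sn-117m S values (rd/μCi-h).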

Homo sapiens [2] = organism: Homo sapiens; experiment: Adsorbed radiation dose value was calculated to human total body; format: functional; outline: as §1
Homo sapiens [3] = organism: Homo sapiens; experiment: Adsorbed radiation dose value was calculated to human spleen; format: functional; outline: as §1
Homo sapiens [4] = organism: Homo sapiens; experiment: Adsorbed radiation dose value was calculated to human liver; format: functional; outline: as §1
Homo sapiens [5] = organism: Homo sapiens; experiment: Adsorbed radiation dose value was calculated to human lungs; format: functional; outline: as §1
Homo sapiens [6] = organism: Homo sapiens; experiment: Adsorbed radiation dose value was calculated to human adrenal; format: functional; outline: as §1
Rattus norvegicus [7] = experiment: Tested for distribution of radioactivity in female rat tissue at 3 day after intravenous administration in blood; format: ADME, organism-based; details: in vivo, 72 h
Outline: (§2)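 Rat tissue distribution followed intravenous injection of the tin-117m-labeled steroid into female rats. Adrenals, blood, kidneys, liver and ovaries were counted at the stated day. Values are percent dose/gram, given as the mean and range for three female rats.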

Rattus norvegicus [8] = experiment: Tested for distribution of radioactivity in female rat tissue at 7 day after intravenous administration in liver; format: ADME, organism-based; details: in vivo, 168 h; outline: as §2
Rattus norvegicus [9] = experiment: Tested for distribution of radioactivity in female rat tissue at 14d ay after intravenous administration in blood; format: ADME, organism-based; details: in vivo; outline: as §2
Rattus norvegicus [10] = experiment: Tested for distribution of radioactivity in female rat tissue at 3 day after intravenous administration in adrenal; format: ADME, organism-based; details: in vivo, 72 h; outline: as §2
Rattus norvegicus [11] = experiment: Tested for distribution of radioactivity in female rat tissue at 21 day after intravenous administration in adrenal; format: ADME, organism-based; details: in vivo, 504 h; outline: as §2
Rattus norvegicus [12] = experiment: Tested for distribution of radioactivity in female rat tissue at 7 day after intravenous administration in blood; format: ADME, organism-based; details: in vivo, 168 h; outline: as §2
Rattus norvegicus [13] = experiment: Tested for distribution of radioactivity in female rat tissue at 3 day after intravenous administration in kidney; format: ADME, organism-based; details: in vivo, 72 h; outline: as §2
Rattus norvegicus [14] = experiment: Tested for distribution of radioactivity in female rat tissue at 21 day after intravenous administration in ovaries; format: ADME, organism-based; details: in vivo, 504 h; outline: as §2
Rattus norvegicus [15] = experiment: Tested for distribution of radioactivity in female rat tissue at 14d ay after intravenous administration in kidney; format: ADME, organism-based; details: in vivo; outline: as §2
Rattus norvegicus [16] = experiment: Tested for distribution of radioactivity in female rat tissue at 21 day after intravenous administration in kidney; format: ADME, organism-based; details: in vivo, 504 h; outline: as §2
Rattus norvegicus [17] = experiment: Tested for distribution of radioactivity in female rat tissue at 7 day after intravenous administration in ovaries; format: ADME, organism-based; details: in vivo, 168 h; outline: as §2
Rattus norvegicus [18] = experiment: Tested for distribution of radioactivity in female rat tissue at 14d ay after intravenous administration in liver; format: ADME, organism-based; details: in vivo; outline: as §2
Rattus norvegicus [19] = experiment: Tested for distribution of radioactivity in female rat tissue at 14d ay after intravenous administration in ovaries; format: ADME, organism-based; details: in vivo; outline: as §2
Rattus norvegicus [20] = experiment: Tested for distribution of radioactivity in female rat tissue at 3 day after intravenous administration in ovaries; format: ADME, organism-based; details: in vivo, 72 h; outline: as §2
Rattus norvegicus [21] = experiment: Tested for distribution of radioactivity in female rat tissue at 21 day after intravenous administration in blood; format: ADME, organism-based; details: in vivo, 504 h; outline: as §2
Rattus norvegicus [22] = experiment: Tested for distribution of radioactivity in female rat tissue at 7 day after intravenous administration in kidney; format: ADME, organism-based; details: in vivo, 168 h; outline: as §2
Rattus norvegicus [23] = experiment: Tested for distribution of radioactivity in female rat tissue at 3 day after intravenous administration in liver; format: ADME, organism-based; details: in vivo, 72 h; outline: as §2
Rattus norvegicus [24] = experiment: Tested for distribution of radioactivity in female rat tissue at 7 day after intravenous administration in adrenal; format: ADME, organism-based; details: in vivo, 168 h; outline: as §2
Rattus norvegicus [25] = experiment: Tested for distribution of radioactivity in female rat tissue at 14d ay after intravenous administration in adrenal; format: ADME, organism-based; details: in vivo; outline: as §2
[26] = It is the ratio of adrenal to blood measured on day 21 after iv administration in rat.; format: functional, organism-based
Outline: (§3)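 Female rats received an intravenous injection of the tin-117m-labeled steroid. Adrenal/blood and adrenal/liver ratios were calculated from percent dose per gram of tissue at the stated day after injection.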

Homo sapiens [27] = organism: Homo sapiens; experiment: Adsorbed radiation dose value was calculated to human body; format: functional, organism-based
Outline: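 Rat tissue distribution data were converted to percent kilogram dose per gram. The fraction of injected dose in each human organ was taken as (% kg dose/g × organ weight)/(kg body weight × 100). Cumulated activities came from these fractions and organ half-times. Sn-117m S values (rd/µCi-h) then gave the absorbed dose in rd/mCi.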

[28] = It is the ratio of adrenal to blood measured on day 3 after iv administration in rat.; format: functional, organism-based; outline: as §3
Rattus norvegicus [29] = experiment: Adrenal Uptake was determined on day1 after iv administration into rat; format: functional, organism-based
Outline: (§4)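 The tin-117m-labeled steroid was injected intravenously into female rats. Adrenal glands were taken at the stated day after injection, up to 21 days. Radioactivity was reported as percent of injected dose, given as the mean and range.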

[30] = It is the ratio of adrenal to liver measured on day 21 after iv administration in rat.; format: functional, organism-based; outline: as §3
[31] = It is the ratio of adrenal to liver measured on day1 after iv administration in rat.; format: functional, organism-based; outline: as §3
[32] = It is the ratio of adrenal to blood measured on day 14 after iv administration in rat.; format: functional, organism-based; outline: as §3
Rattus norvegicus [33] = experiment: Adrenal Uptake was determined on day 3 after iv administration into rat; format: functional, organism-based; outline: as §4
Rattus norvegicus [34] = experiment: Adrenal Uptake was determined on day 14 after iv administration into rat; format: functional, organism-based; outline: as §4
[35] = It is the ratio of adrenal to liver measured on day 14 after iv administration in rat.; format: functional, organism-based; outline: as §3
Rattus norvegicus [36] = experiment: Adrenal Uptake was determined on day 7 after iv administration into rat; format: functional, organism-based; outline: as §4
[37] = It is the ratio of adrenal to blood measured on day 7 after iv administration in rat.; format: functional, organism-based; outline: as §3
[38] = It is the ratio of adrenal to liver measured on day 7 after iv administration in rat.; format: functional, organism-based; outline: as §3
[39] = It is the ratio of adrenal to liver measured on day 3 after iv administration in rat.; format: functional, organism-based; outline: as §3
[40] = It is the ratio of adrenal to blood measured on day1 after iv administration in rat.; format: functional, organism-based; outline: as §3
Rattus norvegicus [41] = experiment: Adrenal Uptake was determined on day 21 after iv administration into rat; format: functional, organism-based; outline: as §4

CC(C)[Te]CCC(C)C1CC[C@H]2[C@@H]3CC[C@H]4CC(O)CCC4(C)[C@H]3CCC12C (some centres not stated)
Dose (Homo sapiens [1]): 8 rd mCi-1 | Dose (Homo sapiens [2]): 0.8 rd mCi-1 | Dose (Homo sapiens [3]): 1.4 rd mCi-1 | Dose (Homo sapiens [4]): 1.6 rd mCi-1 | Dose (Homo sapiens [5]): 1.3 rd mCi-1 | Dose (Homo sapiens [6]): 98 rd mCi-1

CC(C)[Te]CCCC(C)C1CCC2C3CC=C4CC(O)CCC4(C)C3CCC12C (configuration not stated)
Dose (Homo sapiens [1]): 13 rd mCi-1 | Dose (Homo sapiens [2]): 1.4 rd mCi-1 | Dose (Homo sapiens [3]): 34 rd mCi-1 | Dose (Homo sapiens [4]): 2 rd mCi-1 | Dose (Homo sapiens [5]): 1.9 rd mCi-1 | Dose (Homo sapiens [6]): 210 rd mCi-1

Stannanyl complex [listing 1 of 2 here]
Dose/g (Rattus norvegicus [7]): 0.8% | Dose/g (Rattus norvegicus [8]): 0.44% | Dose/g (Rattus norvegicus [9]): 0.15% | Dose/g (Rattus norvegicus [10]): 50.88% | Dose/g (Rattus norvegicus [11]): 2.33% | Dose/g (Rattus norvegicus [12]): 0.19% | Dose/g (Rattus norvegicus [13]): 0.79% | Dose/g (Rattus norvegicus [14]): 1.26% | Dose/g (Rattus norvegicus [15]): 0.38% | Dose/g (Rattus norvegicus [16]): 0.26% | Dose/g (Rattus norvegicus [17]): 4.9% | Dose/g (Rattus norvegicus [18]): 0.2% | Dose/g (Rattus norvegicus [19]): 2.53% | Dose/g (Rattus norvegicus [20]): 10.99% | Dose/g (Rattus norvegicus [21]): 0.1% | Dose/g (Rattus norvegicus [22]): 0.54% | Dose/g (Rattus norvegicus [23]): 2.13% | Dose/g (Rattus norvegicus [24]): 19.37% | Dose/g (Rattus norvegicus [25]): 7.46%

Stannanyl complex [listing 2 of 2 here]
Ratio [26]: 23.3 | Dose (Homo sapiens [27]): 0.77 rd mCi-1 | Ratio [28]: 63.6 | Adrenal uptake (Rattus norvegicus [29]): 2.51 | Ratio [30]: 16.6 | Dose (Homo sapiens [1]; Female gonad): 4.4 rd mCi-1 | Dose (Homo sapiens [3]): 7.7 rd mCi-1 | Dose (Homo sapiens [4]): 5.3 rd mCi-1 | Ratio [31]: 9.1 | Ratio [32]: 49.7 | Dose (Homo sapiens [5]): 4.1 rd mCi-1 | Adrenal uptake (Rattus norvegicus [33]): 2.86 | Adrenal uptake (Rattus norvegicus [34]): 0.34 | Ratio [35]: 37.3 | Adrenal uptake (Rattus norvegicus [36]): 1.1 | Ratio [37]: 102 | Ratio [38]: 44 | Dose (Homo sapiens [6]): 83 rd mCi-1 | Ratio [39]: 23.9 | Ratio [40]: 33.7 | Adrenal uptake (Rattus norvegicus [41]): 0.16
